ChEMBL document CHEMBL4431335, “Synthesis and trypanocidal activity of novel benzimidazole derivatives” (Bioorg Med Chem Lett, 2016)

Tests used:
[1] = target: Triosephosphate isomerase, glycosomal (Trypanosoma cruzi) (UniProt P52270); test: Inhibition of recombinant Trypanosoma cruzi triosephosphate isomerase assessed as reduction of DHAP at 100 uM after 2 hrs by measuring NADH consumption by alpha-glycerolphosphate dehydrogenase coupled assay
Outline: (§1)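 Recombinant TIM (T. cruzi or human) at 5 µg/mL was preincubated with compound at 36 °C in 100 mM triethanolamine, 10 mM EDTA, pH 7.4, with compound dissolved in 10% DMSO. After 2 h, 1 µL was transferred into 1 mL of activity mix. Activity was measured as NADH consumed by α-glycerolphosphate dehydrogenase reducing DHAP. Controls were enzyme alone, substrate alone, and enzyme plus DMSO.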

Trypanosoma cruzi [2] = test: Antitrypanosomal activity against epimastigote forms of Trypanosoma cruzi NINOA isolated from chagas disease patient after 24 hrs by resazurin dye based spectrophotometric analysis; assay type: functional, organism-based
Outline: (§2)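 Epimastigotes at 1 × 10⁵/ml were exposed to compound for 24 h at 28 °C. Compounds were taken from 10 mg/mL DMSO stocks and diluted in sterile water, with final DMSO at most 1%. Concentrations were […], with DMSO-treated parasite controls. Viability was read by resazurin fluorescence (535/590 nm). Runs were in duplicate and IC50 was derived.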

[3] = Cytotoxicity against mouse J774 cells assessed as decrease in cell viability after 24 hrs by resazurin assay; assay type: cell-based
Outline: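 Mouse J774 macrophages were grown in DMEM with 10% FBS and treated with a range of compound concentrations for 24 h at 37 °C, 5% CO₂, with final DMSO below 1%. Untreated cells served as controls. Resazurin was added for 3 h and fluorescence was read (535/590 nm). Cytotoxicity was scored as % metabolic reduction versus untreated cells, and CC50 was derived.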

[4] = Solubility of the compound in DMSO at 200 uM; assay type: physicochemical
[5] = target: Triosephosphate isomerase (Homo sapiens) (UniProt P60174); test: Inhibition of recombinant human triosephosphate isomerase assessed as reduction of DHAP at 100 uM after 2 hrs by measuring NADH consumption by alpha-glycerolphosphate dehydrogenase coupled assay; outline: as §1
Sequence of Triosephosphate isomerase (Homo sapiens) (P60174 whole entry): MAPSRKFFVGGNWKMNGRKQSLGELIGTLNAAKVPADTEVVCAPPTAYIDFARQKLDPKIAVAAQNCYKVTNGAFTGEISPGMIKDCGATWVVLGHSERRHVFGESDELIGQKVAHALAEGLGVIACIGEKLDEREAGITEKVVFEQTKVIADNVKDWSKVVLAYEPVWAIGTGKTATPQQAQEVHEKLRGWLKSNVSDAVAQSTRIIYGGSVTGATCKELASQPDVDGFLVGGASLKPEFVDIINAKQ

Trypanosoma cruzi [6] = test: Antitrypanosomal activity against epimastigote forms of Trypanosoma cruzi INC-5 isolated from chagas disease patient after 24 hrs by resazurin dye based spectrophotometric analysis; assay type: functional, organism-based; details: INC-5, 24 h; outline: as §2
[7] = target: Triosephosphate isomerase, glycosomal (Trypanosoma cruzi) (UniProt P52270); test: Inhibition of recombinant Trypanosoma cruzi triosephosphate isomerase assessed as reduction of DHAP at 200 uM after 2 hrs by measuring NADH consumption by alpha-glycerolphosphate dehydrogenase coupled assay; outline: as §1
[8] = target: Triosephosphate isomerase, glycosomal (Trypanosoma cruzi, UniProt P52270); test: Inhibition of recombinant Trypanosoma cruzi triosephosphate isomerase assessed as reduction of DHAP after 2 hrs by measuring NADH consumption by alpha-glycerolphosphate dehydrogenase coupled assay; outline: as §1
Sequence of Triosephosphate isomerase, glycosomal (P52270 whole entry): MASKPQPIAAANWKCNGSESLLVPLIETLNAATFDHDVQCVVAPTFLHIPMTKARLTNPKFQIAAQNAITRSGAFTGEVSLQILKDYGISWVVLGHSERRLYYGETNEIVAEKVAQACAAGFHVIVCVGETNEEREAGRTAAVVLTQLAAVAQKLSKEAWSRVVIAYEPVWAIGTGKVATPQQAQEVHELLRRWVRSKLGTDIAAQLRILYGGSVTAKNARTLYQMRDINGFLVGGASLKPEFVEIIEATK

[9] = target: Triosephosphate isomerase (Homo sapiens) (UniProt P60174); test: Inhibition of recombinant human triosephosphate isomerase assessed as reduction of DHAP at 200 uM after 2 hrs by measuring NADH consumption by alpha-glycerolphosphate dehydrogenase coupled assay; outline: as §1

Sequence of Triosephosphate isomerase, glycosomal (Trypanosoma cruzi) (P52270 whole entry): as above

| SMILES | inhibition [1] | IC50 (Trypanosoma cruzi [2]) | solubility [4] | IC50 (Trypanosoma cruzi [6]) | inhibition [7] | CC50 at 24 h [3] | further results |
| --- | --- | --- | --- | --- | --- | --- | --- |
| COC(=O)c1ccc2nc(SCC(=O)Nc3ncc([N+](=O)[O-])s3)[nH]c2c1 |  |  |  |  | 52% |  |  |
| COC(=O)c1cc2nc(SCC(=O)Nc3ccncc3)[nH]c2cc1Cl |  |  |  |  | 33% |  |  |
| COC(=O)c1cc2nc(SCC(=O)Nc3ccccc3)[nH]c2cc1Cl |  |  |  |  | 33% |  |  |
| COC(=O)c1cc2nc(SCC(=O)Nc3nccs3)[nH]c2cc1Cl |  | 120 µM |  | 48.9 µM | 59% | 104 µM | IC50 [8]: 223 µM; inhibition [9]: 0% |
| COC(=O)c1cc2nc(SCC(=O)Nc3ccc(Cl)cc3)[nH]c2cc1Cl | 65% | 57 µM | Insoluble | 186 µM |  | 90.4 µM | inhibition [5]: 0% |
| O=C(CSc1nc2cc(Oc3cccc4ccccc34)c(Cl)cc2[nH]1)Nc1ncc([N+](=O)[O-])s1 |  |  |  |  | 48% |  |  |
| COC(=O)c1cc2nc(SCC(=O)Nc3ncccn3)[nH]c2cc1Cl |  |  |  |  | 0% |  |  |
| CC1CS(=O)(=O)CCN1/N=C/c1ccc([N+](=O)[O-])o1 (centres undefined) [NIFURTIMOX] |  | 89.8 µM |  | 50.8 µM |  | 132 µM |  |
| COC(=O)c1cc2nc(SCC(=O)Nc3ccc([N+](=O)[O-])cn3)[nH]c2cc1Cl | 0% |  | Insoluble |  |  |  |  |
| COC(=O)c1cc2nc(SCC(=O)Nc3ncc([N+](=O)[O-])s3)[nH]c2cc1Cl |  | 95.4 µM |  | 42.5 µM | 69% | 84.9 µM | IC50 [8]: 77 µM; inhibition [9]: 15% |
| COC(=O)c1cc2nc(SCC(=O)Nc3cnccn3)[nH]c2cc1Cl |  | 98.8 µM |  | 28.7 µM | 68% | 135 µM | IC50 [8]: 82 µM; inhibition [9]: 6% |
| COC(=O)c1cc2nc(SCC(=O)Nc3ccc(OC)cn3)[nH]c2cc1Cl | 4% |  | Insoluble |  |  |  |  |

Now from value to compound, other results behind:

| inhibition [1] | IC50 (Trypanosoma cruzi [2]) | solubility [4] | IC50 (Trypanosoma cruzi [6]) | inhibition [7] | SMILES | CC50 at 24 h [3] | further results |
| --- | --- | --- | --- | --- | --- | --- | --- |
| 41% | 124 µM | Insoluble | 95 µM |  | COC(=O)c1cc2nc(SCC(=O)Nc3ccc(Cl)cn3)[nH]c2cc1Cl | 82.7 µM | inhibition [5]: 0% |
|  |  |  |  | 10% | COC(=O)c1cc2nc(SCC(=O)Nc3ccccn3)[nH]c2cc1Cl |  |  |
| 0% |  | Insoluble |  |  | COC(=O)c1cc2nc(SCC(=O)Nc3cccc(C)n3)[nH]c2cc1Cl |  |  |
| 0% |  | Insoluble |  |  | COC(=O)c1cc2nc(SCC(=O)Nc3cccc(C(N)=O)n3)[nH]c2cc1Cl |  |  |
| 21% |  | Insoluble |  |  | COC(=O)c1cc2nc(SCC(=O)Nc3cccc(Cl)n3)[nH]c2cc1Cl |  |  |
